Assay outcomes deposited in PubChem BioAssay by several laboratories.
sdo1 growth: restores growth of sdo1-depleted yeast; S. cerevisiae sdo1-depleted JHY4D growth rescue, OD600 30 h; stronger effect = higher value; pdr5 snq2 efflux-pump mutant strain; z-score at 10 µM; 140,000 tested, 0.21% active;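 active = z-score above 3 at both the 24 hr and the 30 hr optical density reads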;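 note: z-score against mean and SD of all compound wells on the same plate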
Yeast lifespan up: extends the lifespan of yeast; 130,000 tested, 0.68% active; S. cerevisiae growth with nicotinamide, OD615; deaD strain in restrictive glucose medium; inhibition of the nicotinamide effect, % at 10 µM;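 active = inhibition above a set limit, placed 3 SD over the median of all compounds, cut at about 26% in these data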;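 note: 0% = nicotinamide-treated wells and 100% = cells grown without nicotinamide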
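assay system = DeaD-strain S. cerevisiae | measured by = absorbance at 615 nm | probe or stimulus = nicotinamide 1.5 mM | buffer or medium = CSMM-D glucose medium, restrictive | times = 48 h at 30 °C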
Yeast growth inh: chemicals that inhibit yeast BB579 growth in restrictive medium (lifespan-shortening candidates); S. cerevisiae BB579 growth, OD615, 48 h; inhibition, % at 10 µM; 140,000 tested, 0.51% active; AID 804;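 active = inhibition above a set limit, 3 SD over the mean compound inhibition, cut at about 44% in these data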
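Detection: OD615 turbidity measurement; Material: Saccharomyces cerevisiae DeaD strain BB579, replicative lifespan model yeast; Timing: 48 h exposure, 30 °C; Doses: single 10 µM dose; Medium: CSMM-D restrictive synthetic medium containing dextrose (glucose); Controls: amphotericin B at 10 µg/mL as positive control.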
RAM network inh: inhibitors of the yeast RAM network; S. cerevisiae dse1pr::URA3 reporter, 5-FOA growth OD615, 2 d; analog-sensitive cbk1-as2 kinase mutant strain; inhibition, % at 50 µM; 190,000 tested, 1.8% active; AID 868;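 active = inhibition above a set limit, 3 SD over mean compound inhibition, cut at about 8.4% in these data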;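 note: 0% = DMSO-only wells with no growth and 100% = 10 µM 1-NA-PP1 full growth; inhibition rescues growth on 5-FOA so higher OD means more RAM inhibition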
* = called active by the depositor; . = no result shown. Shown are actives, neighbours in structure and some others; about 2.7% of the full set was active somewhere.

SMILES	sdo1 growth	Yeast lifespan up	Yeast growth inh	RAM network inh
CCCCC(=O)NC(=S)Nc1ccc(NC(=O)C(C)C)c(OC)c1	.	.	.	6.3
CCCCOc1ccc(C(=O)NNC(=S)NC(=O)CC)cc1	-1.59	-1.9	48.4*	-0.1
Cc1cccc(CC2S/C(=N/N=C/c3ccco3)N(c3ccccc3)C2=O)c1 (stereo not drawn)	0.1	-0.4	-34.8	10.7*
Cc1cc(C(=O)COC(=O)c2ccc[nH]c2=O)c(C)n1-c1ccccc1	1.04	21.6	59.1*	-1.3
CC(C)c1nnc(NC(=O)CSc2nnc(-c3ccco3)o2)s1	.	.	.	2.8
CS(=O)Cc1cc(Sc2ccccc2)nc(-c2ccncc2)n1 (stereo not drawn)	.	.	.	3.1
COC(=O)c1nn(-c2ccccc2)c2nnc(Cc3ccc(C)cc3)c(=O)n12	0.6	-0.6	-18.9	4.3
CCOC(=O)C1CCCN(c2oc(-c3ccc(OC)cc3)nc2C#N)C1 (stereo not drawn)	.	.	.	8.8*
COc1ccc(NCc2ccc([N+](=O)[O-])s2)c(OC)c1	-0.07	-7.7	99.7*	-0.5
O=C(CCn1c(=O)c2sccc2n(CC(=O)OCc2ccccc2)c1=O)NCc1ccccc1	-0.59	9.9	-46.2	11.3*
COc1cc(NS(=O)(=O)c2ccc(NC(C)=O)cc2)nc(OC)n1	0.92	-3.9	-37.2	1.7
CCn1c(COc2cccc3cccnc23)nnc1SC(F)F	.	.	.	2.4
O=C(OCn1ncc(Cl)c(Cl)c1=O)c1ccc(F)cc1	-1.42	7.1	44.6*	2.8
C[C@@H](NC(=O)c1nc[nH]c1C(=O)N[C@@H](Cc1ccccc1)C(=O)OCc1ccccc1)c1ccccc1	.	.	.	7.9
COc1ccccc1Oc1c(C)oc2cc(OC(=O)c3ccco3)ccc2c1=O	-0.33	18.1	-47.2	2.5
COc1ccc(CN(C(=O)CSc2nnc(-c3ccc(F)cc3)o2)c2ccc(F)cc2)cc1	0.03	4.8	-17.4	6.6
CCCNC(=O)NC(=O)CSc1nncs1	.	.	.	0.4
Cc1ccccc1-n1nnnc1SCC(=O)N(C)C1CCS(=O)(=O)C1 (stereo not drawn)	.	.	.	1.3
CCc1ccc2c(c1)C1(NN=C(c3ccc(C)cc3)S1)C(=O)N2 (stereo not drawn)	-0.17	.	96.3*	2.8
CCCSc1nc(N)cc(=O)[nH]1	0.46	33.8*	-28.2	0.8
Cc1ccccc1OCCNc1cc(N2CCN(CCO)CC2)ccc1[N+](=O)[O-]	-1.14	-6.4	-0.3	-0.7
CCC(=NCCc1c(C)[nH]c2ccc(C)cc12)C1=C(O)CC(c2ccccc2)CC1=O (stereo not drawn)	-0.19	49.5*	-12.3	4.4
O=C(COC(=O)/C=C/c1ccco1)Nc1cccc([N+](=O)[O-])c1	0.7	-1.4	-43.2	1.5
CCN(CC)S(=O)(=O)c1ccc(/C=C/C(=O)OCC(=O)N(C(C)C)C(C)C)cc1	.	.	.	0.2
Oc1ccc(NCc2ccccc2OCc2ccccc2F)cc1	-0.17	27.0*	-28.1	4.1
SMILES	sdo1 growth	Yeast lifespan up	Yeast growth inh	RAM network inh
O=C(CNC(=S)N(CCCN1CCOCC1)Cc1cccs1)N1CCCCCC1	.	.	.	1.2
COc1cc(CNCCN2CCOCC2)ccc1OCc1cccc(Cl)c1	0.1	-15.3	52.5*	-0.1
O=C(O)c1cccc(CSc2nnc(-c3ccco3)o2)c1	0.22	5.6	-32.3	1.9
COc1ccccc1-n1nnnc1SCc1cc2c(cc1Br)OCO2	-0.75	5.6	-62.5	9.5*
CCN(Cc1ccncc1)Cc1cn(C)nc1-c1ccc(Oc2ccccc2)cc1	.	.	.	-0.5
COc1ccc(CN(C(=O)CSc2nnc(-c3c[nH]c4ccccc34)o2)c2ccc(F)cc2)cc1OC	-0.68	.	-32.8	9.9*
COc1ccc(/C=C/C(=O)NCCCc2ccccc2)cc1	-0.57	-1.1	1.8	2.0
O=C(Cn1nc(-c2ccccc2)c2ccccc2c1=O)Nc1cccc(O)c1	.	.	.	1.7
CCc1ccc(C2NC(=S)NC3=C2C(=O)N(c2ccccc2OC)C(c2ccc(CC)cc2)N3)cc1 (stereo not drawn)	-1.79	-18.3	52.6*	1.2
COc1ccc(CCNC(=O)Nc2ccccc2[N+](=O)[O-])cc1	.	.	.	2.6
CC(=O)N1N=C(c2ccccc2)OC12CCCC2	.	.	.	-0.5
COc1ccc(/C=N/N=C2\SC(CC(=O)O)C(=O)N2c2ccccc2)cc1 (stereo not drawn)	1.29	4.5	-6.5	3.8
C#CCSc1nc(Cc2ccc(Cl)cc2)nc2ccccc12	-1.12	1.1	-43.5	8.6*
CCCCOC(=O)CSc1nc2c(c(=O)[nH]c(=O)n2C)n1C/C=C(\C)Cl	0.7	87.3*	-13.0	3.8
CC(C)Sc1oc(-c2ccco2)nc1S(=O)(=O)c1ccc(F)cc1	-0.94	-0.2	-18.5	1.3
